The values below come from ChEMBL document CHEMBL3259660, “Haloemodin as novel antibacterial agent inhibiting DNA gyrase and bacterial topoisomerase I” (J Med Chem, 2014).

In brackets after ≈: the same amount, converted by molar mass. Activity calls are given as the source filed them. The calls are words filed in the database; no cut-off is given here.

Data set [1] relates to Escherichia coli. The data set can be described thus: Antibacterial activity against Escherichia coli ATCC 25922 assessed as growth inhibition by agar dilution assay. Format: functional. An outline of the steps:
(§1)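 Agar dilution MIC per CLSI (aerobic and anaerobic methods); compounds dissolved in DMSO, reference antibiotics in sterile water. MIC taken as lowest concentration with no visible growth; determined at least twice on separate days, higher value reported. Clinical isolate ranges summarized as MIC50/MIC90.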

Data set [2] relates to Pseudomonas aeruginosa. The data set can be described thus: Antibacterial activity against Pseudomonas aeruginosa assessed as growth inhibition by agar dilution assay. Format: functional. An outline of the steps: (§2)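 CLSI agar dilution MIC against aerobic and anaerobic strains. Test compounds were dissolved in DMSO and reference antibiotics in sterile water. MIC was taken as the lowest concentration showing no bacterial growth. Each MIC was determined at least twice on separate days, and the higher value was reported. E. coli PQ 37 was cultured in LA medium.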

Data set [3] deals with Pseudomonas aeruginosa. The data set can be described thus: Antibacterial activity against Pseudomonas aeruginosa ATCC 27853 assessed as growth inhibition by agar dilution assay. It counts as functional. An outline of the steps: as §1
Data set [4] concerns Bacteroides fragilis. The data set can be described thus: Antibacterial activity against Bacteroides fragilis assessed as growth inhibition by agar dilution assay. Format: functional. An outline of the steps: as §1
Data set [5] deals with Bacteroides fragilis. The data set can be described thus: Antibacterial activity against Bacteroides fragilis ATCC 25285 assessed as growth inhibition by agar dilution assay. It counts as functional. In outline:
as §1

The test system of data set [6] is Streptococcus pneumoniae. The data set can be described thus: Antibacterial activity against Streptococcus pneumoniae assessed as growth inhibition by agar dilution assay. Format: functional. In outline: as §1
In data set [7] the test system is Streptococcus pneumoniae. The data set can be described thus: Antibacterial activity against Streptococcus pneumoniae ATCC 49619 assessed as growth inhibition by agar dilution assay. It counts as functional. In outline: as §1
Data set [8] is described as follows: Cytotoxicity against CHL cells assessed as cell viability after 24 hrs by MTT assay. As to conditions: chinese hamster. It counts as cell-based, Cricetulus griseus. In outline: (§3)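 CHL fibroblasts seeded at about 5 × 10^4 cells/mL, incubated overnight at 37 °C, 5% CO2, then exposed to compound at different concentrations for 24 h. Viability read by MTT, absorbance at 570 nm, relative to cells in medium alone (100%). Triplicate.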

Data set [9] concerns Brevibacillus laterosporus. The data set can be described thus: Antibacterial activity against Brevibacillus laterosporus ATCC 64 assessed as growth inhibition by agar dilution assay. Format: functional.
In data set [10] the test system is Staphylococcus aureus. The data set can be described thus: microbe, parasite or virus in culture. As to conditions: ATCC 6538. Format: functional.
The nature of data set [11]: Cytotoxicity against CHL cells assessed as cell viability at 0.256 mg/ml after 24 hrs by MTT assay. The settings on record: chinese hamster, read-out: Activity. It counts as cell-based, Cricetulus griseus. In outline:
as §3

Data set [12] relates to Staphylococcus aureus. The data set can be described thus: Antibacterial activity against Staphylococcus aureus ATCC 29213 assessed as growth inhibition by agar dilution assay. It counts as functional. In outline: as §1
For data set [13], the system named is Bacillus cereus. The data set can be described thus: Antibacterial activity against Bacillus cereus ATCC 10231 assessed as growth inhibition by agar dilution assay. It counts as functional.
In data set [14] the test system is Staphylococcus aureus. The data set can be described thus: In vivo antibacterial activity against Staphylococcus aureus in New zealand rabbit keratitis model assessed as suppression of conjuctival congestion, conjuctival chemosis, infiltration, operative ulcer area and depth at 3 mg/ml administered topically every 4 hrs for four doses every day for 10 days starting 24 hrs post-infection by slit lamp biomicroscopy. Format: functional, organism-based. In outline: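 NZW rabbits (2.0−3.0 kg), anesthetized with iv sodium pentobarbital 30 mg/kg, given intracorneal S. aureus (about 7.5 × 10^6 CFU) from an overnight LB culture. Starting 24 h post-infection, 30 μL drops applied topically per eye every 4 h, four doses daily (8 a.m.–8 p.m.), for 10 days, masked. Test compound in PEG–water (1:1). Slit-lamp biomicroscopy before and after.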

Data set [15] deals with Staphylococcus epidermidis. The data set can be described thus: Antibacterial activity against methicillin-sensitive Staphylococcus epidermidis assessed as growth inhibition by agar dilution assay. Format: functional. In outline:
as §1

For data set [16], the system named is Staphylococcus aureus. The data set can be described thus: Antibacterial activity against methicillin-resistant Staphylococcus aureus assessed as growth inhibition by agar dilution assay. Format: functional. In outline: as §2
Data set [17] concerns Staphylococcus epidermidis. The data set can be described thus: Antibacterial activity against methicillin-resistant Staphylococcus epidermidis assessed as growth inhibition by agar dilution assay. Format: functional. In outline:
as §2

Data set [18] has as its system Staphylococcus aureus. The data set can be described thus: Antibacterial activity against methicillin-sensitive Staphylococcus aureus assessed as growth inhibition by agar dilution assay. It counts as functional. In outline:
as §1

For `CCN1CCN(C(=O)N[C@@H](C(=O)N[C@@H]2C(=O)N3[C@@H]2SC(C)(C)[C@@H]3C(=O)[O-])c2ccccc2)C(=O)C1=O.[Na+]` [PIPERACILLIN SODIUM], the MIC in data set [1] amounted to 4 µg/mL; in data set [2], 2 µg/mL; in data set [3] it was 4 µg/mL.
As to `CCC[C@@H]1C[C@@H](C(=O)N[C@@H]([C@H]2O[C@H](SC)[C@H](OP(=O)(O)O)[C@@H](O)[C@H]2O)[C@H](C)Cl)N(C)C1` [CLINDAMYCIN PHOSPHATE], the results for the MIC in [4] and in data set [5] were 0.03 µg/mL and 0.5 µg/mL, respectively.
Turning to `CC1(C)S[C@@H]2[C@H](NC(=O)Cc3ccccc3)C(=O)N2[C@H]1C(=O)[O-].[Na+]` [PENICILLIN G SODIUM], the values for the MIC in data set [6] and in [7] were 8 µg/mL and 0.25 µg/mL, respectively.
Take `Cc1cc2c(c(O)c1I)C(=O)c1c(O)c(I)c(O)c(I)c1C2=O`: in [8], the IC90 at 24 h was found to be 128 µg/mL (≈ 198 µM). The MIC is above 256 µg/mL in [1]; 8 µg/mL (≈ 12.3 µM) in data set [9]; 8 µg/mL (≈ 12.3 µM) in data set [10]; above 256 µg/mL in data set [3]; 16 µg/mL (≈ 24.7 µM) in [12]; 8 µg/mL (≈ 12.3 µM) in data set [13]. Moreover, the viability at 24 h, 0.256 mg/ml in data set [11] is above 75%.
Consider `CN[C@H](CC(C)C)C(=O)N[C@H]1C(=O)N[C@@H](CC(N)=O)C(=O)N[C@H]2C(=O)N[C@H]3C(=O)N[C@H](C(=O)N[C@H](C(=O)O)c4cc(O)cc(O)c4-c4cc3ccc4O)[C@H](O)c3ccc(c(Cl)c3)Oc3cc2cc(c3O[C@@H]2O[C@H](CO)[C@@H](O)[C@H](O)[C@H]2O[C@H]2C[C@](C)(N)[C@H](O)[C@H](C)O2)Oc2ccc(cc2Cl)[C@H]1O.Cl` [VANCOMYCIN HYDROCHLORIDE], for which the MIC in data set [9] and in data set [13] was 2 µg/mL throughout.
On to `Cc1cc(O)c2c(c1)C(=O)c1c(Cl)c(O)c(I)c(O)c1C2=O`, for which the MIC in [1] is above 256 µg/mL; in data set [9], 32 µg/mL (≈ 74.3 µM); in data set [10], 32 µg/mL (≈ 74.3 µM); in [3], above 256 µg/mL; in [12], 64 µg/mL (≈ 149 µM); in data set [13] it was 32 µg/mL (≈ 74.3 µM). For the same compound, the viability at 24 h, 0.256 mg/ml in [11] was above 75%.
On to `Cc1cc(O)c2c(c1)C(=O)c1c(Br)c(O)c(Br)c(O)c1C2=O`, for which, in data set [8], the IC90 at 24 h is 128 µg/mL (≈ 299 µM). Moreover, the MIC in data set [1] was above 256 µg/mL; in data set [9], 8 µg/mL (≈ 18.7 µM); in data set [10], 8 µg/mL (≈ 18.7 µM); in data set [3] it was above 256 µg/mL; in [12], 16 µg/mL (≈ 37.4 µM); in [13], 8 µg/mL (≈ 18.7 µM). Moreover, in data set [11], the viability at 24 h, 0.256 mg/ml was above 75%.
As for `CC1COc2c(N3CCN(C)CC3)c(F)cc3c(=O)c(C(=O)O)cn1c23` (stereo not drawn), the inhibition result in data set [14] was “Active”.
As to `Cc1c(Cl)c(O)c2c(c1Cl)C(=O)c1c(Cl)c(O)cc(O)c1C2=O`, the IC90 at 24 h in data set [8] came out at 256 µg/mL (≈ 685 µM). Besides, the MIC in data set [1] was above 256 µg/mL; in data set [9], 8 µg/mL (≈ 21.4 µM); in [10], 8 µg/mL (≈ 21.4 µM); in data set [3] it was above 256 µg/mL; in data set [12] it was 16 µg/mL (≈ 42.8 µM); in data set [13], 8 µg/mL (≈ 21.4 µM). Besides, the viability at 24 h, 0.256 mg/ml in data set [11] is above 75%.
In the case of `CO[C@@]1(NC(=O)Cc2cccs2)C(=O)N2C(C(=O)[O-])=C(COC(N)=O)CS[C@@H]21.[Na+]` [CEFOXITIN SODIUM], the MIC in data set [15] worked out at 1 µg/mL; in data set [16], 128 µg/mL; in data set [17], 128 µg/mL; in [18], 0.5 µg/mL; in data set [12] it was 2 µg/mL.
Consider `Cc1cc(O)c2c(c1)C(=O)c1cc(O)c(I)c(O)c1C2=O`, for which the MIC is above 256 µg/mL in data set [1]; 16 µg/mL (≈ 40.4 µM) in data set [9]; 16 µg/mL (≈ 40.4 µM) in [10]; above 256 µg/mL in data set [3]; 32 µg/mL (≈ 80.8 µM) in data set [12]; 16 µg/mL (≈ 40.4 µM) in data set [13]. In addition, the viability at 24 h, 0.256 mg/ml in data set [11] is above 75%.
